Compound activity as filed in PubChem BioAssay.
Most compounds without a hit are left out; they make up all but 3.8% or so of the library.
KCNK9 block: KCNK9 potassium channel inhibitors, primary screen, HEK293 cells, thallium flux | B-score at 10 µM | Potassium channel subfamily K member 9 (Homo sapiens), Q9NPC2 | 310,000 tested, 1.2% active | FluxOR thallium flux fluorescence; stronger effect = lower value | AID 488922, 2010;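 active means ratio B-score over 3 SD below the library mean, with starting fluorescence within 5 SD of its mean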;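 further: negative B-score means less thallium flux so channel inhibition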
Kir21 inh: inhibitors of mouse Kir2.1 inward-rectifier potassium channel. 310,000 tested, 0.85% active. HEK293-Kir2.1, FluxOR thallium flux fluorescence; stronger effect = lower value. B-score at 10 µM;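 active means fluorescence ratio B-score at or below minus 3 SD of library scores, with starting-brightness B-score within 2 SD, cut at about -4.2 in these data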;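 further: channel flux triggered by added potassium and thallium sulfate stimulus; B-score of peak minus minimum fluorescence over baseline after thallium stimulus; more negative B-score means stronger Kir2.1 block with less thallium influx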
Target sequence (P35561 whole entry, looked up): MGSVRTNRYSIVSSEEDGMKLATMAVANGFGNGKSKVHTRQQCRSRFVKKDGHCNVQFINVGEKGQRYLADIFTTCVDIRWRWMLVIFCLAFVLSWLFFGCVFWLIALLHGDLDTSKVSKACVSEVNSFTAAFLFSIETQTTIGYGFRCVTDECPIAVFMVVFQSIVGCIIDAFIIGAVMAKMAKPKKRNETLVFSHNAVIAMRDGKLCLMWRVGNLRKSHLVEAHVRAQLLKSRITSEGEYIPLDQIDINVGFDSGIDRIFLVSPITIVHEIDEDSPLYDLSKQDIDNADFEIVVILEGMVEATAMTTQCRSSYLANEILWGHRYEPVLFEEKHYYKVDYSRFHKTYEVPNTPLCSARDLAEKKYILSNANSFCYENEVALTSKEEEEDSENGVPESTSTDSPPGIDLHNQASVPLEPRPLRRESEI
KCNK3 inh: human KCNK3 channel inhibitors, primary screen, CHO cells, FluxOR thallium flux, B-score. Potassium channel subfamily K member 3 (Homo sapiens), O14649. B-score at 10 µM. AID 602410, 2012. 340,000 tested, 0.84% active. FluxOR fluorescence; stronger effect = lower value;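 active means B-score under library mean minus 4 SD, starting fluorescence ratio at most library mean plus 5 SD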;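 further: more negative B-score means stronger inhibition of thallium flux through KCNK3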
hERG protect: hERG rescue from dofetilide block, primary screen, cell-based, CHO-hERG, FluxOR thallium flux, dofetilide IC70; AID 1511, 2009; dofetilide IC70 present; Voltage-gated inwardly rectifying potassium channel KCNH2 (Homo sapiens), Q12809; 310,000 tested, 0.51% active; activation (rescue from dofetilide block), less the hit threshold, % at 10 µM;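 active means activation above the mean of controls blocked by dofetilide plus 5 SD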;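 further: thallium influx through hERG after potassium depolarization seen as dye fluorescence rise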
KCNQ1 pot: potentiators or activators of KCNQ1 channel, primary screen, cell-based, thallium flux, high-throughput; Potassium voltage-gated channel subfamily KQT member 1 (Homo sapiens), P51787; CHO-K1 KCNQ1, thallium flux FluxOR fluorescence; stronger effect = higher value; B-score at 10 µM; 310,000 tested, 0.35% active;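 active means fluorescence ratio B-score, a plate-corrected score, at least three library SD, with initial intensity B-score within 5 SD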
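Schedule – 37 °C overnight plating, 90-min dark dye load, 20-min compound pretreatment · System – stable KCNQ1 CHO-K1 line · Probe or stimulus – thallium- and potassium-containing depolarizing buffer · Measured by – kinetic FluxOR fluorescence, 10 s baseline plus 110 s post-stimulus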
KCNQ1 block: inhibitors of human KCNQ1 channel, primary screen, cell-based, thallium flux, high-throughput | Potassium voltage-gated channel subfamily KQT member 1 (Homo sapiens), P51787 | CHO-K1 KCNQ1, FluxOR thallium flux fluorescence; stronger effect = higher value | B-score at 10 µM | 310,000 tested, 1.3% active | AID 2642, 2010;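 active means compounds whose thallium flux B-score, printed positive for inhibition, exceeds three library SD while starting fluorescence stays within three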;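 further: channel opened by potassium depolarization with thallium stimulus after 20 min compound exposure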
KCNK9 block conf: KCNK9 potassium channel inhibitors, confirmation, HEK293 cells, thallium flux, duplicate; shares compounds with KCNK9 block; FluxOR thallium flux fluorescence; inhibition, % at 10 µM; 4,900 tested, 43% active; AID 492992, 2010;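 active means thallium signal inhibited by more than 5 SD of the compound-free buffer control wells, on both duplicate plates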
Kir21 sel: mouse Kir2.1 channel inhibition, confirmation, selectivity assay for KCNK9 modulator project, cell-based, HEK293, thallium flux. AID 492993, 2010. Kir2.1 cells, FluxOR thallium flux fluorescence. inhibition, % at 10 µM. shares compounds with KCNK9 block. 4,900 tested, 4% active;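 active means thallium signal drop more than 5 SD beyond the mean of the no-compound control wells, seen in both duplicate plates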;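 further: signal is fluorescence rise after thallium addition divided by baseline fluorescence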
KCNK9 uninduced: thallium flux in non-induced HEK293 cells, confirmation, counter-screen for KCNK9 inhibitor project, cell-based, second counter screen, non-induced KCNK9-HEK293; AID 492997, 2010; 4,900 tested, 40% active; FluxOR thallium flux; inhibition, % at 10 µM; shares compounds with KCNK9 block;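 active means thallium signal drop beyond 5 SD of the untreated control mean, on both duplicate plates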
Hits are given with their value; n = inactive; x = no result given.

SMILES	KCNK9 block	Kir21 inh	KCNK3 inh	hERG protect	KCNQ1 pot	KCNQ1 block	KCNK9 block conf	Kir21 sel	KCNK9 uninduced
COc1ccc(CC(=O)Nc2cc(S(=O)(=O)N3CCCC3)ccc2Cl)c(OC)c1	x	x	n	x	x	x	x	x	x
CC1Cc2ccccc2N1C(=O)c1cc2sccc2n1Cc1ccc(F)cc1 (stereo not drawn)	-9.8	n	n	n	n	8	37%	n	23%
CCCC/C=C/C(NC(=O)CCc1ccccc1)c1ccccc1 (stereo not drawn)	-10	n	n	n	n	n	47.5%	n	35.0%
Cc1cc(C)nc(Nc2ccccc2Br)n1	n	n	n	n	n	n	x	x	x
COc1ccccc1N1CCN(C(=O)CCCNC(=O)Cn2cnc3sc(C)c(C)c3c2=O)CC1	n	n	n	n	n	n	x	x	x
Cc1ccc(CCc2nnc(SCC(=O)Nc3cccc(Cl)c3)n2-c2ccccc2)o1	n	n	n	n	n	n	n	n	n
CCSc1nc(C(F)(F)F)cc(=O)n1-c1ccccc1	n	n	n	n	n	n	x	x	x
O=C(CSc1ncc(C(F)(F)F)cc1Cl)N1CCN(S(=O)(=O)c2ccc(Cl)cc2)CC1	n	n	n	n	n	n	n	n	n
CCCCN1CC(COCc2ccccc2)Oc2cccc(OCCN3C(=O)[C@@H]4[C@H](C3=O)C3C=C[C@H]4C3)c2S1(=O)=O (stereo partly drawn)	x	x	n	x	x	x	x	x	x
S=C(NNC(=S)Nc1ccccc1)Nc1ccccc1	n	n	n	n	n	n	x	x	x
COc1ccc(/C=N\NC(=O)c2ccc(=O)[nH]n2)cc1O	n	n	n	n	n	n	x	x	x
CCOC(=O)C1CSC2(CCC(c3ccccc3)CC2)N1 (stereo not drawn)	n	n	n	n	n	n	n	n	n
COc1ccc(-n2nnnc2/C=C/Nc2cc(C(F)(F)F)ccc2OC)cc1	-12.4	n	n	n	n	n	34.0%	n	43.0%
O=C(CCc1ccc(CCC(=O)c2cccs2)s1)c1cccs1	-11	n	n	n	n	n	57%	n	38%
Cc1cc(C)n(CCC(=O)Nc2ccc(-c3ccno3)cc2)n1	n	n	n	n	n	n	x	x	x
O=C(c1ccc2c(c1)OCO2)C1CCCN(Cc2cn[nH]c2-c2cccc(F)c2)C1 (stereo not drawn)	n	n	n	n	n	n	x	x	x
Cc1ccc2c(C)c(C(=O)N(Cc3ccncc3)CC3CCCO3)oc2c1C (stereo not drawn)	n	n	n	n	n	n	x	x	x
CCCn1c(NC(=O)c2ccc(Cl)c(S(=O)(=O)N3CCCC3)c2)nc2ccccc21	-8.9	n	n	n	n	n	40%	n	n
CC1CCN(Cc2c(C(=O)N/N=C/c3ccc(OC(C)C)cc3)nnn2-c2nonc2N)CC1	n	n	n	n	n	n	n	n	n
COc1ccc(CCn2c(C)nc3c(c(=O)c4ccccc4n3C)c2=O)cc1	n	n	n	n	n	n	x	x	x
Cc1[nH]c2ccc(F)cc2c1CCN(Cc1ccncc1)C(=S)Nc1cccc(F)c1	-8.1	n	n	n	n	7	36%	n	27%
O=C(CCc1nnc(C2(c3ccc(Cl)cc3)CCC2)o1)NCCCn1cccn1	n	n	n	n	n	n	x	x	x
CC(N)=Nc1ccc([N+](=O)[O-])cc1	n	n	n	n	n	n	x	x	x
CCOC(=O)c1oc2ccccc2c1NC(=O)c1ccc2c(c1)OCO2	n	n	n	n	n	n	x	x	x
C[C@H](CO)N1C[C@H](C)[C@@H](CN(C)C)Oc2c(NS(=O)(=O)c3cccs3)cccc2C1=O	x	x	n	x	x	x	x	x	x
SMILES	KCNK9 block	Kir21 inh	KCNK3 inh	hERG protect	KCNQ1 pot	KCNQ1 block	KCNK9 block conf	Kir21 sel	KCNK9 uninduced
Cc1ccc(NC(=O)Nc2cccn(Cc3c(F)cccc3Cl)c2=O)cc1	n	n	n	n	n	n	x	x	x
CCOC(=O)C1CCCN(Cc2cc(=O)oc3cc(C)c(C)cc23)C1 (stereo not drawn)	n	n	n	n	n	n	n	n	n
CCN(CC1CCCN(CCc2cccc(F)c2)C1)C(=O)c1ccc(CSC)o1 (stereo not drawn)	n	n	n	n	n	n	x	x	x
CC[C@@H](C)[C@H](CNC)NC[C@@H](Cc1cccc2ccccc12)NCCc1cccc(C(F)(F)F)c1	-9	-6.5	n	n	n	9	38%	52%	34%
Cc1cc(C(=O)OC(C)C(=O)Nc2nc(-c3ccccc3)cs2)c(C)o1 (stereo not drawn)	n	n	n	n	n	n	n	n	n
OC(c1ccccc1)(c1ccccc1)c1nccn1-c1ccccc1	x	x	n	x	x	x	x	x	x
COc1ccccc1N(C)S(=O)(=O)c1ccc(Cl)c(C(=O)Nc2ccccc2N2CCOCC2)c1	x	x	n	x	x	x	x	x	x
Cc1cc(C)c2sc(NC(=O)C3=COCCO3)nc2c1	n	n	n	n	n	n	x	x	x
CSCCC(NC(=O)c1ccccc1)C(=O)N1CCN(C(c2ccccc2)c2ccccc2)CC1 (stereo not drawn)	n	n	n	n	n	n	x	x	x
CC1(C)C=Cc2c(c3c(c4c(=O)c(-c5ccc(O)cc5)coc24)OC(C)(C)CC3)O1	-10.5	n	n	n	n	n	49.5%	n	25.5%
O=C(COc1ccc2ccccc2c1)Nc1cccc2cccnc12	-8.7	n	n	n	n	n	46%	n	39%
CC1CCCCC1NC(=O)c1ccc(-n2cncn2)cc1 (stereo not drawn)	x	x	n	x	x	x	x	x	x
Cc1cccc(COCC(Cc2ccccc2)N2CCN(C(=O)c3cccc(C)c3)CCC2=O)c1 (stereo not drawn)	n	n	n	n	n	n	n	n	n
